Values after ≈ are worked out from the molar mass of the structure shown. Active and inactive are the calls of the source. The rule behind the calls is not given here.
Experiments:
Staphylococcus aureus [1] = experiment: Bacteriostatic activity against NorA deficient Staphylococcus aureus K1758; assay type: functional
Outline: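 Broth microdilution MIC per CLSI guidance in LB, 37 °C, shaking 250 rpm, 24 hr; run in triplicate in three separate experiments. MIC taken as lowest inhibitor concentration with no growth. Compounds from DMSO stocks; untreated controls carry equal DMSO.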

[2] = target: T1, Protein translocase subunit SecA 1 (Staphylococcus aureus (strain NCTC 8325)) (UniProt O06446); experiment: Inhibition of Staphylococcus aureus SecA1 assessed as reduction in secretion of enterotoxin B at 10 uM by Western blot analysis
T1 sequence (whole entry): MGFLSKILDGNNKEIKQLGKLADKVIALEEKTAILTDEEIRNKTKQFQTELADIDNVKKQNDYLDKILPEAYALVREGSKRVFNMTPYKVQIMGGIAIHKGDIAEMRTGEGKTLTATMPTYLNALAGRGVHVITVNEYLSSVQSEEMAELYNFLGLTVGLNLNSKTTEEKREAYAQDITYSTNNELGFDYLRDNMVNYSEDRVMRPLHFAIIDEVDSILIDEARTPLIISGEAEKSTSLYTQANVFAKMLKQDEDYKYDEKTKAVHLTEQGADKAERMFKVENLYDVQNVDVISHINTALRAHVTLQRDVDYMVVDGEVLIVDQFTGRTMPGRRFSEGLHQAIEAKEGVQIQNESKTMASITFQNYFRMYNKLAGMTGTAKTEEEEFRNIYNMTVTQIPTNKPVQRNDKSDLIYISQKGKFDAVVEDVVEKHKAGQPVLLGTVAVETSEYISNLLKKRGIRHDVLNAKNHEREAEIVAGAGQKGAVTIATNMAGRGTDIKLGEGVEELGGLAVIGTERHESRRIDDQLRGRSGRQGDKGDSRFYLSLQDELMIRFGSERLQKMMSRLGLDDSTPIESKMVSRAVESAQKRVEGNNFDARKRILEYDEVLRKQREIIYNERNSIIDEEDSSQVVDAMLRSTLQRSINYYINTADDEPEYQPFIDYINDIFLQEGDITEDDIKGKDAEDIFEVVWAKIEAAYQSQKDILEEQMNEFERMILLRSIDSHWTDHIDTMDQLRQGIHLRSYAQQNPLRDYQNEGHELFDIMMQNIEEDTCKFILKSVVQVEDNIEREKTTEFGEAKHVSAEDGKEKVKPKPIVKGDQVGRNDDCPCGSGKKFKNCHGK
Outline: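 S. aureus Mu50 grown in LB at 37 °C; inhibitor added at mid-log phase and cultures sampled at several time points. Supernatants separated by centrifugation, filtered 0.45 μm, and probed by Western blot with antibodies to α-hemolysin, TSST-1 or enterotoxin B.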

Staphylococcus aureus [3] = experiment: Reduction in extracellular protein in Staphylococcus aureus Mu50 supernatant at 10 uM measured within 15 hrs; assay type: functional, organism-based
Outline: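 Mu50 grown in LB at 37 °C; inhibitor added at mid-log phase (OD600 ≈ 2.6). Culture sampled at various times, supernatant separated by centrifugation and passed through 0.45 μm filter. Secreted α-hemolysin, TSST-1 and enterotoxin B detected by Western blot with specific antibodies.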

CCCCCCC1c2ccc(O)cc2Oc2cc(O)ccc21
MIC (Staphylococcus aureus [1]): 4 µg/mL (≈ 13.4 µM)
inhibition [2]: Active
Activity (Staphylococcus aureus [3]): Active

— ChEMBL document CHEMBL3734668, “Evaluation of small molecule SecA inhibitors against methicillin-resistant Staphylococcus aureus” (Bioorg Med Chem, 2015)
